The subject of assay [1] is Human betaherpesvirus 5. The assay is described as follows: Antiviral activity against human cytomegalovirus (HCMV) in plaque reduction assay. It counts as functional, organism-based. Summed up:
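HFF cells infected with roughly 100 pfu HCMV Towne per cm2; after adsorption, drug in growth medium at four to eight concentrations in duplicate wells; 7 days at 37 °C, crystal violet staining, microscopic plaque counts as percent reduction versus no-drug control. IC50 by regression on log concentration; average of duplicate experiments.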
On the technique in general: Plaques are areas of infected cells; plaque reduction assays count them against a control.

In assay [2] the test system is HFF. The experiment in a line: Inhibition against human foreskin fibroblast (HFF) in a visual assay at time of plaque enumeration. Type of assay: functional, cell-based. Summed up: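 Stationary uninfected HFF cells, grown in MEM with 10% fetal bovine serum, inspected microscopically for cytotoxicity, scored visually when plaques were counted in the HCMV plaque assay.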

The test system of assay [3] is Human alphaherpesvirus 1. The experiment in a line: Antiviral activity against herpes simplex virus type 1 (HSV-1) by ELISA test. Type of assay: functional, organism-based. Summed up:
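BSC-1 cells (10 000/well) in MEM(E) plus 10% calf serum, incubated overnight at 37 °C, then drug in quadruplicate plus HSV-1 KOS at 100 pfu/well; 3 days at 37 °C; HRP-conjugated rabbit anti-HSV-1 antibody, TMB substrate, absorbance at 450 and 570 nm. Percent reduction versus virus-only control; IC50 by regression on log concentration.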
(In general: An ELISA detects its analyte on a solid surface through an enzyme-linked reagent.)

In assay [4] the test system is L1210. The experiment in a line: Antiproliferative activity against murine L1210 cells. Particulars: Mus musculus. It counts as functional, cell-based. In short, it runs like this:
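Murine L1210 leukemia cells in Fischer's medium with 10% heat-inactivated horse serum; cells counted at 0, 24, 48, 72, 96 h with compound; growth rate from slope of semilog cell number vs time, as percent of control (doubling time 12 h). IC50 = concentration halving growth rate; average of two or three experiments.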

The test system of assay [5] is KB. The experiment in a line: Antiproliferative activity against KB cell. It counts as functional, cell-based. The note with it: Homo sapiens. In short, it runs like this: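 KB cells seeded at 3000-5000/well, compound added after overnight culture at 37 °C in quadruplicate at six to eight concentrations; 48 h incubation (about two population doublings) in CO2 incubator; ethanol fixation, 0.1% crystal violet stain, eluted dye read at 570 nm. IC50 from linear regression of percent inhibition against log concentration.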

For the compound `CSc1nc2sncc2n1[C@@H]1O[C@H](CO)[C@@H](O)[C@@H]1O`, the IC50 – broadly, the point on the concentration scale where inhibition reaches its midpoint – in assay [1] stood at 32 µM; in assay [2], 21 µM; in assay [3], 25 µM; in assay [4], 11 µM; in assay [5], 15 µM.

Turning to `c1ccc(CSc2nc3cnsc3[nH]2)cc1`, the IC50 in assay [1] was determined as 21 µM; in assay [2] it was 14 µM; in assay [3], 15 µM; in assay [4] it was 0.3 µM; in assay [5] it was 0.2 µM.

As for `OC[C@H]1OC(n2c(SCc3ccccc3)nc3cnsc32)[C@@H](O)[C@@H]1O` (stereo not given in full), the IC50 in assay [1], in assay [2], in assay [3], in assay [4] and in assay [5] was over 100 µM in each case.

For the compound `CSc1nc2cnsc2n1[C@H]1C[C@H](O)[C@@H](CO)O1`, the IC50 in assay [1], in assay [2], in assay [3], in assay [4] and in assay [5] was over 100 µM each time.

Turning to `Cc1nsc2c1ncn2[C@@H]1O[C@H](CO)[C@@H](O)[C@@H]1O`, the IC50 in assay [1], in assay [2], in assay [3], in assay [4] and in assay [5] was over 100 µM each time.

Take `CSc1nc2cnsc2[nH]1`: the IC50 in assay [1] came out at 32 µM; in assay [2], 32 µM; in assay [3], 45 µM; in assay [4], 7 µM; in assay [5], 15 µM.

On to `OC[C@H]1O[C@@H](n2c(SCc3ccccc3)nc3cnsc32)C[C@@H]1O`, for which the IC50 in assay [1] is over 100 µM; in assay [2], over 100 µM; in assay [3] it was over 100 µM; in assay [4], 8 µM; in assay [5], over 100 µM.

For the compound `Cc1nsc2[nH]c(SCc3ccccc3)nc12`, the IC50 in assay [1] is 21 µM; in assay [2], 10 µM; in assay [3], 45 µM; in assay [4], 7 µM; in assay [5] it was 9 µM.

On to `Cc1nsc2ncn(C3O[C@H](CO)[C@@H](O)[C@H]3O)c12` (stereo not given in full), for which the IC50 in assay [1] is 32 µM; in assay [2], 32 µM; in assay [3] it was 70 µM; in assay [4], 100 µM; in assay [5] it was over 100 µM.

Take `CSc1nc2c(C)nsc2[nH]1`: the half-inhibitory concentration (IC50) amounted to 18 µM in assay [1]; 26 µM in assay [2]; 60 µM in assay [3]; 13 µM in assay [4]; 60 µM in assay [5].

Consider `Cc1nsc2c1ncn2[C@@H]1O[C@H](CO)[C@@H](O)[C@H]1O`, for which the IC50 in assay [1] was over 100 µM; in assay [2], 150 µM; in assay [3], over 100 µM; in assay [4], 10 µM; in assay [5], 90 µM.

Turning to `Cc1nsc2[nH]cnc12`, the IC50 in assay [1] is 32 µM; in assay [2], 32 µM; in assay [3], 45 µM; in assay [4], 17 µM; in assay [5], 20 µM.

Turning to `Cc1nsc2c1nc(SCc1ccccc1)n2[C@H]1C[C@H](O)[C@@H](CO)O1`, the IC50 in assay [1], in assay [2], in assay [3], in assay [4] and in assay [5] was over 100 µM each time.

As to `CSc1nc2cnsc2n1[C@@H]1O[C@H](CO)[C@@H](O)[C@@H]1O`, the IC50 was over 100 µM in assay [1]; over 100 µM in assay [2]; 100 µM in assay [3]; over 100 µM in assay [4]; over 100 µM in assay [5].

`CSc1nc2c(C)nsc2n1[C@@H]1O[C@H](CO)[C@@H](O)[C@H]1O`: the IC50 in assay [1], in assay [2], in assay [3], in assay [4] and in assay [5] was over 100 µM in each case.

With `CSc1nc2snc(C)c2n1[C@H]1C[C@H](O)[C@@H](CO)O1`, the IC50 was 32 µM in assay [1]; 32 µM in assay [2]; 60 µM in assay [3]; 33 µM in assay [4]; 30 µM in assay [5].

With `OC[C@H]1OC(n2c(SCc3ccccc3)nc3sncc32)[C@@H](O)[C@@H]1O` (stereo not given in full), the IC50 in assay [1] is 3.2 µM; in assay [2], 2.1 µM; in assay [3] it was over 100 µM; in assay [4] it was 1.5 µM; in assay [5], 3 µM.

Turning to `Cc1nsc2ncn([C@H]3C[C@H](O)[C@@H](CO)O3)c12`, the IC50 in assay [1] is over 100 µM; in assay [2] it was over 100 µM; in assay [3], over 100 µM; in assay [4], 78 µM; in assay [5], over 100 µM.

Regarding `CSc1nc2c(C)nsc2n1[C@@H]1O[C@H](CO)[C@@H](O)[C@@H]1O`, the IC50 in assay [1], in assay [2], in assay [3], in assay [4] and in assay [5] was over 100 µM in each case.

Take `CSc1nc2cnsc2n1[C@@H]1O[C@H](CO)[C@@H](O)[C@H]1O`: the IC50 in assay [1], in assay [2], in assay [3], in assay [4] and in assay [5] was over 100 µM each time.

`OC[C@H]1O[C@@H](n2c(SCc3ccccc3)nc3sncc32)C[C@@H]1O`: the IC50 is 3.2 µM in assay [1]; 2.1 µM in assay [2]; 15 µM in assay [3]; 2.2 µM in assay [4]; 3 µM in assay [5].

For the compound `CSc1nc2sncc2n1[C@@H]1O[C@H](CO)[C@@H](O)[C@H]1O`, the IC50 in assay [1] worked out at 32 µM; in assay [2], 21 µM; in assay [3] it was 20 µM; in assay [4] it was 8.6 µM; in assay [5], 15 µM.

Consider `Cc1nsc2c1nc(SCc1ccccc1)n2[C@@H]1O[C@H](CO)[C@@H](O)[C@H]1O`, for which the IC50 in assay [1], in assay [2], in assay [3], in assay [4] and in assay [5] was over 100 µM throughout.

For the compound `Cc1nsc2c1nc(SCc1ccccc1)n2[C@@H]1O[C@H](CO)[C@@H](O)[C@@H]1O`, the IC50 in assay [1], in assay [2], in assay [3], in assay [4] and in assay [5] was over 100 µM in each case.

`CSc1nc2c(C)nsc2n1[C@H]1C[C@H](O)[C@@H](CO)O1`: the IC50 in assay [1], in assay [2], in assay [3], in assay [4] and in assay [5] was over 100 µM throughout.

Consider `CSc1nc2sncc2n1[C@H]1C[C@H](O)[C@@H](CO)O1`, for which the IC50 in assay [1] came out at 22 µM; in assay [2], 15 µM; in assay [3], 10 µM; in assay [4], 20 µM; in assay [5] it was 6 µM.

In the case of `Cc1nsc2c1ncn2[C@H]1C[C@H](O)[C@@H](CO)O1`, the IC50 in assay [1], in assay [2], in assay [3], in assay [4] and in assay [5] was over 100 µM throughout.

(Values after ChEMBL document CHEMBL1129957, “Synthesis, antiproliferative and antiviral activity of imidazo[4,5-d]isothiazole nucleosides as 5:5 fused analogs of nebularine and 6-methylpurine ribonucleoside” (J Med Chem, 1997).)
